Laboratory results as given in ChEMBL document CHEMBL1208782, “Synthesis and pharmacological validation of a novel series of non-steroidal FXR agonists” (Bioorg Med Chem Lett, 2010).
The source made the active and inactive calls. The calls are words filed in the database; no cut-off is given here.

What was measured:
Liver [1] = experiment: Drug level in db/db mouse liver measured metabolites as carboxylic acid at 5 mg/kg, po after 240 mins; type: ADME, organism-based; parameters: dose 5 mg/kg, route oral; conditions: in vivo, 4 h
Outline: (§1)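 Mice got a single dose, 5 mg/kg po or 1 mg/kg iv. Liver and bile were sampled 240 min after dosing. Parent carboxylic acid, its acyl-glucuronide and its taurine amide were quantified separately, in ng/mL. Glucuronide identity was confirmed by glucuronidase digestion of bile or bile extracts, which regenerated the parent.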

[2] = biological target: Peroxisome proliferator-activated receptor gamma (Homo sapiens, UniProt P37231); experiment: Agonist activity at PPARgamma-LBD expressed in HEK293 cells assessed as Gal4-DBD interaction by cellular mammalian one hybrid assay; type: functional, cell-based
Mus musculus [3] = experiment: Volume of distribution in db/db mouse at 1 mg/kg, iv; type: ADME, organism-based; parameters: dose 1 mg/kg, route intravenous; conditions: in vivo
Outline: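 Derived from the single-dose mouse plasma time courses of parent compound, 5-240 min. Dosing was 5 mg/kg po or 1 mg/kg iv. Volume of distribution is in mL/kg, clearance in mL/h/kg, and oral bioavailability in %.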

Liver [4] = experiment: Drug level in db/db mouse liver measured metabolites as taurine amide at 5 mg/kg, po after 240 mins; type: ADME, organism-based; parameters: dose 5 mg/kg, route oral; conditions: in vivo, 4 h; outline: as §1
[5] = Plasma concentration in db/db mouse at 5 mg/kg, po after 30 mins; type: ADME, organism-based; parameters: dose 5 mg/kg, route oral; conditions: read-out: Drug uptake
Outline: (§2)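 Single dose to mice, 5 mg/kg po or 1 mg/kg iv. Plasma was sampled at 5, 10, 30, 90 and 240 min. Only parent compound was measured, in ng/mL.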

[6] = Plasma concentration in db/db mouse at 25 mg/kg bid after 4 hrs by LC/MS-MS analysis; type: ADME, organism-based; parameters: dose 25 mg/kg; conditions: read-out: Drug uptake
Outline: (§3)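 db/db mice were dosed twice daily for 12 days. Plasma and liver concentrations were determined 4 h and 24 h after the last administration.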

[7] = Plasma concentration in db/db mouse at 25 mg/kg bid after 24 hrs by LC/MS-MS analysis; type: ADME, organism-based; parameters: dose 25 mg/kg; conditions: read-out: Drug uptake; outline: as §3
[8] = Drug level in db/db mouse bile measured metabolites as carboxylic acid at 1 mg/kg, iv after 240 mins; type: ADME, organism-based; parameters: dose 1 mg/kg, route intravenous; conditions: in vivo, 4 h
[9] = Plasma concentration in db/db mouse at 5 mg/kg, po after 5 mins; type: ADME, organism-based; parameters: dose 5 mg/kg, route oral; conditions: read-out: Drug uptake; outline: as §2
[10] = Drug level in db/db mouse bile measured metabolites as glucuronide at 5 mg/kg, po after 240 mins; type: ADME, organism-based; parameters: dose 5 mg/kg, route oral; conditions: in vivo, 4 h
Estrogen receptor = Estrogen receptor (Homo sapiens, UniProt P03372); experiment: Agonist activity at ERalpha-LBD expressed in HEK293 cells assessed as Gal4-DBD interaction by cellular mammalian one hybrid assay; type: functional, cell-based
[11] = Clearance in db/db mouse at 5 mg/kg, po; type: ADME, organism-based; parameters: dose 5 mg/kg, route oral; conditions: in vivo
Outline: (§4)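 Mice received a single dose of 5 mg/kg po or 1 mg/kg iv. Plasma was sampled at 5, 10, 30, 90 and 240 min and the parent compound alone was measured (ng/mL). Clearance (mL/h/kg), Vd (mL/kg) and oral bioavailability were derived from these plasma profiles.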

[12] = Clearance in db/db mouse at 1 mg/kg, iv; type: ADME, organism-based; parameters: dose 1 mg/kg, route intravenous; conditions: in vivo; outline: as §4
[13] = Plasma concentration in db/db mouse at 1 mg/kg, iv after 90 mins; type: ADME, organism-based; parameters: dose 1 mg/kg, route intravenous; conditions: read-out: Drug uptake; outline: as §2
Liver [14] = experiment: Drug level in db/db mouse liver measured metabolites as taurine amide at 1 mg/kg, iv after 240 mins; type: ADME, organism-based; parameters: dose 1 mg/kg, route intravenous; conditions: in vivo, 4 h; outline: as §1
[15] = Plasma concentration in db/db mouse at 5 mg/kg, po after 10 mins; type: ADME, organism-based; parameters: dose 5 mg/kg, route oral; conditions: read-out: Drug uptake; outline: as §2
[16] = Drug level in db/db mouse bile measured metabolites as taurine amide at 1 mg/kg, iv after 240 mins; type: ADME, organism-based; parameters: dose 1 mg/kg, route intravenous; conditions: in vivo, 4 h; outline: as §1
[17] = Drug level in db/db mouse bile measured metabolites as glucuronide at 1 mg/kg, iv after 240 mins; type: ADME, organism-based; parameters: dose 1 mg/kg, route intravenous; conditions: in vivo, 4 h
[18] = Drug level in db/db mouse bile measured metabolites as carboxylic acid at 5 mg/kg, po after 240 mins; type: ADME, organism-based; parameters: dose 5 mg/kg, route oral; conditions: in vivo, 4 h
[19] = Plasma concentration in db/db mouse at 1 mg/kg, iv after 5 mins; type: ADME, organism-based; parameters: dose 1 mg/kg, route intravenous; conditions: read-out: Drug uptake; outline: as §2
[20] = Drug level in db/db mouse bile measured metabolites as taurine amide at 5 mg/kg, po after 240 mins; type: ADME, organism-based; parameters: dose 5 mg/kg, route oral; conditions: in vivo, 4 h; outline: as §1
[21] = Drug level in db/db mouse liver at 25 mg/kg bid after 4 hrs by LC/MS-MS analysis; type: ADME, organism-based; parameters: dose 25 mg/kg; conditions: read-out: Drug uptake; outline: as §3
Mus musculus [22] = experiment: Reduction in total plasma triglyceride level in db/db mouse at 1-25 mg/kg bid after 12 days; type: functional, organism-based
Outline: (§5)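 C57BL/KSK-mLep^db/mLep^db mice were dosed orally at 1, 5 and 25 mg/kg b.i.d. for 12 days. Total plasma triglycerides and total plasma cholesterol were measured, with cholesterol reported as mg/dl. Significance was given at p<0.05, <0.01 and <0.001 levels.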

Liver [23] = experiment: Drug level in db/db mouse liver measured metabolites as glucuronide at 5 mg/kg, po after 240 mins; type: ADME, organism-based; parameters: dose 5 mg/kg, route oral; conditions: in vivo, 4 h; outline: as §1
Liver [24] = experiment: Drug level in db/db mouse liver measured metabolites as glucuronide at 1 mg/kg, iv after 240 mins; type: ADME, organism-based; parameters: dose 1 mg/kg, route intravenous; conditions: in vivo, 4 h; outline: as §1
[25] = Plasma concentration in db/db mouse at 1 mg/kg, iv after 240 mins; type: ADME, organism-based; parameters: dose 1 mg/kg, route intravenous; conditions: read-out: Drug uptake; outline: as §2
Mus musculus [26] = experiment: Reduction in total plasma cholesterol level in db/db mouse at 1 mg/kg bid after 12 days; type: functional; outline: as §5

Sequence of Estrogen receptor (P03372 whole entry, the tested form may be a part): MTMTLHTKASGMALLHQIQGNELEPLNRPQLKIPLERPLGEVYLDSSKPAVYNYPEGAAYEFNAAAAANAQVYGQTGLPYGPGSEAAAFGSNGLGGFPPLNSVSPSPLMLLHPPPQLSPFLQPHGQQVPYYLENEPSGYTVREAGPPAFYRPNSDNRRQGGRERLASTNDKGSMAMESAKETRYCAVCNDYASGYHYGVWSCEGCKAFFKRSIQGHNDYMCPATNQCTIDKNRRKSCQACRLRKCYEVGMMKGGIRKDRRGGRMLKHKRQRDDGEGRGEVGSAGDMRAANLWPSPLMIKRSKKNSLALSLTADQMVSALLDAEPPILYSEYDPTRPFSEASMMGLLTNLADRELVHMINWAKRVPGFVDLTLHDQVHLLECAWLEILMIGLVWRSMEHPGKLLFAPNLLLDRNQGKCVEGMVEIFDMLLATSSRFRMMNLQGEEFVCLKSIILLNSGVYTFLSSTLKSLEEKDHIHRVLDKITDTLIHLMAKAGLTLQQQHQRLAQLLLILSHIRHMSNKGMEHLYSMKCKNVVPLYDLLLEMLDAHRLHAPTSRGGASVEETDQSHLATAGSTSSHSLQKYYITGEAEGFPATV
Sequence of Peroxisome proliferator-activated receptor gamma (P37231 whole entry, the tested form may be a part): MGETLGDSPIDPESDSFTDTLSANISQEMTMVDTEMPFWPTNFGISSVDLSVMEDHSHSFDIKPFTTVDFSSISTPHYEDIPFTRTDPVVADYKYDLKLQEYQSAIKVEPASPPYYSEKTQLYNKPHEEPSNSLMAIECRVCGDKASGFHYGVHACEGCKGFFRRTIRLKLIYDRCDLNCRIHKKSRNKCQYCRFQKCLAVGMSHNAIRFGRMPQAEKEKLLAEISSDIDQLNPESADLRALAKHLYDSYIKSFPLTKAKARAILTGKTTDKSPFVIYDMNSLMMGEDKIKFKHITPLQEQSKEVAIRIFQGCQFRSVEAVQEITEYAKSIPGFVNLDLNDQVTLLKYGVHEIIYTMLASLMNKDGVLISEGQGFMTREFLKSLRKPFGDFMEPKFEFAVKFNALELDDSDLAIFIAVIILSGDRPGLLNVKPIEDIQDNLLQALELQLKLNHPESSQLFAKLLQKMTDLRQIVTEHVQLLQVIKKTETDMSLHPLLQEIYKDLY

| Structure (SMILES) | Drug uptake (Liver [1]) | EC50 [2] | Vd (Mus musculus [3]) | concentration at 0.5 h [5] | concentration at 4 h [6] | concentration at 24 h [7] | Drug uptake [8] | concentration at 5 min [9] | Drug uptake [10] | EC50 (Estrogen receptor) | CL/F [11] | clearance [12] | concentration at 1.5 h [13] | concentration at 10 min [15] | Drug uptake [16] | Drug uptake [17] | Drug uptake [18] | concentration at 5 min [19] | Drug uptake [20] | concentration at 4 h [21] | other results |
| --- | --- | --- | --- | --- | --- | --- | --- | --- | --- | --- | --- | --- | --- | --- | --- | --- | --- | --- | --- | --- | --- |
| CC(C)c1onc(-c2c(Cl)cccc2Cl)c1COc1ccc(N(C)Cc2ccc(C(=O)O)cc2)c(C(F)(F)F)n1 | 1512 ng/mL | > 10 µM | 931 mL/kg | 420 ng/mL | 512 nM | 3 nM | 472 ng/mL | 57 ng/mL | 18928 ng/mL | > 10 µM | 104 mL/min/kg | 16.8 mL/min/kg | 122 ng/mL | 92 ng/mL | 11927 ng/mL | 4261 ng/mL | 1697 ng/mL | 1620 ng/mL | 22443 ng/mL | 10.4 µM | Drug uptake (Liver [4]): 372 ng/mL; Drug uptake (Liver [14]): 134 ng/mL; Activity (Mus musculus [22]): Active; Drug uptake (Liver [23]): 2872 ng/mL |
| CN(Cc1ccc(C(=O)O)cc1)c1ccc(OCc2c(-c3c(Cl)cccc3Cl)noc2C2CC2)nc1C(F)(F)F | 257 ng/mL | > 10 µM | 1240 mL/kg | 531 ng/mL | 344 nM | 11 nM | 173 ng/mL | 427 ng/mL | 2807 ng/mL | > 10 µM | 67.9 mL/min/kg | 11.9 mL/min/kg | 398 ng/mL | 283 ng/mL | 10013 ng/mL | 150 ng/mL | 1446 ng/mL | 745 ng/mL | 47638 ng/mL | 14.8 µM | Drug uptake (Liver [24]): 17 ng/mL; concentration at 4 h [25]: 94 ng/mL; Activity (Mus musculus [26]): 97.2 mg/dL; Activity (Mus musculus [22]): Active; Drug uptake (Liver [23]): 172 ng/mL |
